Assay outcomes from PubChem BioAssay.
Sampled rows, rich in hits. Any-hit rate of the full collection: about 2.8%.
pPAFAH inh: inhibitors of human plasma PAF acetylhydrolase (pPAFAH); inhibition, % at 3.39 µM; AID 463082; Q13093; actives 1.5% (n = 330,000); recombinant pPAFAH, FP-rhodamine probe fluorescence polarization;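 active = inhibition above the mean inhibition across the screen plus 3 SD, cut at about 25% in these data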;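 note: inhibitors block binding of the rhodamine activity-based probe so polarization drops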
Target sequence (Q13093 whole entry, looked up): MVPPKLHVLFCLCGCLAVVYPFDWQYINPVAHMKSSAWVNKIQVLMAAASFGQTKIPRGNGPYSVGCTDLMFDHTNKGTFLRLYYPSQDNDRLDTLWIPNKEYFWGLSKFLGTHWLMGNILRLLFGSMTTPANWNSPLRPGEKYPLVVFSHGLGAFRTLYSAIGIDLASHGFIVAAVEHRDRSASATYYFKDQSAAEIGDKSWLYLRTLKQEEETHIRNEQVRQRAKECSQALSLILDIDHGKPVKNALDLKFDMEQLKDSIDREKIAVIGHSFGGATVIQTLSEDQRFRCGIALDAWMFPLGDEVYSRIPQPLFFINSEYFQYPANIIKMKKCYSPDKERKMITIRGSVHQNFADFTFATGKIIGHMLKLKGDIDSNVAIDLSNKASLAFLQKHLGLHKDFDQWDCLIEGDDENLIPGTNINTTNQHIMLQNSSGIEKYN
PAFAH2 FP inh: PAFAH2 (human) inhibition; inhibition, % at 3.39 µM; recombinant PAFAH2, FP-rhodamine activity probe, fluorescence polarization; Q99487; actives 0.99% (n = 340,000); AID 492956;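 active = inhibition above the mean over all tested compounds plus 3 SD, cut at about 30% in these data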;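 note: inhibitors block probe labeling of enzyme so polarization drops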
ARFGAP1 inh: inhibits rat ARF GTPase activating protein 1; Arfgap1-stimulated ARF1 GTP hydrolysis, GDP FP detection; actives 0.26% (n = 360,000); inhibition, % at 16.5 µM; Q62848; AID 651572;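 active = inhibition above a per-plate limit, mean inhibition of low control wells plus 3 SD, cut at about 25% in these data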
Target sequence (Q62848 1-136 limits assumed): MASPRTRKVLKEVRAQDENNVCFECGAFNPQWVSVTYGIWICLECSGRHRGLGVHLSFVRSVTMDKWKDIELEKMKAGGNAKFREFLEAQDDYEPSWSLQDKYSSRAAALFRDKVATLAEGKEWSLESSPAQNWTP
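System: truncated rat Arfgap1 GAP domain / Medium: HEPES-based buffer, pH 7.5 / Also added: N-terminally truncated human ARF1-GTP substrate / Incubation: enzyme reaction 120 min at 25 °C after 20 min preincubation / Measured by: FP of antibody-bound GDP Alexa 633 tracer, ex 620/em 688 nm / Replicates: singlicate, each compound tested once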
ASAP1 GAP inh: ASAP1 ArfGAP inhibition. Q9ULH1. ASAP1-stimulated ARF1 GTP hydrolysis, GDP FP detection. inhibition, % at 16.5 µM. actives 0.19% (n = 360,000); in the data active = inhibition above about 25%
PAFAH1B2 inh: blocks human PAF acetylhydrolase 1b catalytic subunit 2; actives 1.2% (n = 340,000); recombinant PAFAH1B2, FP-rhodamine activity probe, fluorescence polarization; inhibition, % at 3.39 µM; P68402;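 active = inhibition above the mean of all tested compounds plus 3 SD, cut at about 24% in these data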
PAFAH1B3 FP inh: blocks human PAF acetylhydrolase 1B catalytic subunit 3; recombinant PAFAH1B3, FP-rhodamine probe, fluorescence polarization; actives 0.28% (n = 340,000); Q15102; AID 492972; inhibition, % at 3.39 µM;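 active = inhibition above the screen-wide average of all tested compounds plus 3 SD, cut at about 25% in these data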
Numbers stand for hits; n = inactive; x = no result given.

SMILES	pPAFAH inh	PAFAH2 FP inh	ARFGAP1 inh	ASAP1 GAP inh	PAFAH1B2 inh	PAFAH1B3 FP inh
CCN(CC)c1ccc(N=Cc2c(O)n(-c3ccc(OC)cc3)c(=O)[nH]c2=O)cc1	25	n	n	n	n	n
CN(C)[C@@H]1C(=O)C(C(N)=O)=C(O)[C@@]2(O)C(=O)C3=C(O)c4c(O)cccc4[C@@](C)(O)[C@H]3C[C@@H]12	73	x	x	x	x	x
O=C(N/N=C/c1c(O)n(C2CCCCC2)c(=S)[nH]c1=O)c1ccccc1	n	n	n	n	n	n
O=P(O)(Oc1ccccc1)OC(c1ccccc1)C(F)(F)C(F)(F)F (stereo not given)	n	n	n	n	77	n
CC(C)CCOP(N)(=O)Oc1ccccc1Cl (stereo not given)	n	n	n	n	85	26
NP(=O)(OCCCc1ccccc1)Oc1ccccc1Cl (stereo not given)	n	67	n	n	92	45
CN(C)[C@@H]1C(=O)C(C(N)=O)=C(O)[C@@]2(O)C(=O)C3=C(O)c4c(O)ccc(Cl)c4[C@@](C)(O)C3C[C@@H]12 (stereo not given in full)	x	n	n	n	n	n
CCN(CC)c1ccc(N=Cc2c(O)n(-c3ccc(Cl)cc3)c(=O)[nH]c2=O)cc1	n	n	n	n	n	n
COC(=O)C1=C(c2ccc3ccccc3c2)C[C@@H]2CC[C@H]1N2C(=O)NCCNC(C)=O	n	n	x	x	n	n
CC(C)CCOP(N)(=O)Oc1ccccc1 (stereo not given)	n	n	n	n	n	n
NP(=O)(OCCCc1ccccc1)c1ccccc1 (stereo not given)	n	n	n	n	n	n
O=C(c1ccco1)c1cn(Cc2ccccc2)c2ccccc12	30	n	n	n	n	n
Cc1ccc(C)c(NC(=S)NCCc2cnc[nH]2)c1	n	n	n	n	n	n
O=C(N/N=C/c1c(O)n(C2CCCCC2)c(=S)[nH]c1=O)c1ccccc1O	32	n	n	n	n	n
COC(=O)C1=C(c2cccc(OCc3ccccc3)c2)C[C@@H]2CC[C@H]1N2C(=O)NCCCc1ccccc1	30	n	n	n	n	n
CNC(=O)Oc1ccc(C(=O)N2c3ccccc3NC(=O)C2C)cc1 (stereo not given)	n	n	n	n	48	n
CCN(CC)P(=O)(c1n(CC)cc[n+]1CC)N(CC)CC	n	n	n	n	n	n
O=C(Cc1ccc(N(CCCl)CCCl)cc1)NC(Cc1ccc(Cl)cc1)C(=O)O (stereo not given)	n	n	n	n	60	n
CCN(CC)C(=O)c1ccc2c(c1)C1C=CCC1C(C(=O)O)N2 (stereo not given)	x	40	n	n	n	40
Cc1cc(OCC(=O)NCc2ccncc2)c2c3c(c(=O)oc2c1)CCC3	n	n	n	n	n	n
O=[N+]([O-])c1cccc(C2N3CCCN23)c1 (stereo not given)	n	n	n	n	n	n
CC(C)(C)c1ccc(S(=O)(=O)N2CC3CC(C2)c2cccc(=O)n2C3)cc1 (stereo not given)	n	n	n	n	26	n
O=C(Cc1ccccc1)NC(Cc1ccc(Cl)cc1)C(=O)O (stereo not given)	n	n	n	n	38	n
Cc1ccc2nc(-c3ccc(CN4CCC(n5c(=O)[nH]c6cc(Cl)ccc65)CC4)cc3)c(-c3ccccc3)nc2c1	x	x	n	n	x	x
O=C(O)c1cccc2c1NC(c1cccc([N+](=O)[O-])c1)C1CC(Sc3ccccc3[N+](=O)[O-])C(Cl)C21 (stereo not given)	x	37	n	n	n	n
SMILES	pPAFAH inh	PAFAH2 FP inh	ARFGAP1 inh	ASAP1 GAP inh	PAFAH1B2 inh	PAFAH1B3 FP inh
O=C1CN=C(c2ccccc2)c2ccccc2N1Cc1ccc(C(F)(F)F)cc1	n	n	n	n	59	n
CCC(=O)c1cn(Cc2ccccc2)c2ccccc12	n	n	n	n	n	n
COc1ccc(S(=O)(=O)N2CC3CC(C2)c2cccc(=O)n2C3)cc1 (stereo not given)	n	n	n	n	n	n
COCCOC(=O)C1=C(N)Oc2c(c(=O)oc3ccccc23)C1c1ccncc1 (stereo not given)	n	n	n	n	n	n
NP(=O)(OCCCc1ccccc1)Oc1ccc(Cl)cc1 (stereo not given)	n	n	n	n	95	n
CC(=O)NC(Cc1ccc(N(CCCl)CCCl)cc1)C(=O)O (stereo not given)	n	n	n	n	n	n
O=C(N/N=C/c1c(O)n(Cc2ccco2)c(=O)[nH]c1=O)c1ccccc1O	30	35	n	n	n	n
O=C(O)c1c[nH]c2ccc(S(=O)(=O)N(CCCl)CCCl)cc12	n	n	n	n	37	n
C[C@@H]1CNCCN1c1ccc(N2CC[C@@H](O)C2)c(C#N)c1	x	x	n	n	x	x
Cc1cc(OCC(=O)NC(Cc2ccc(Cl)cc2)C(=O)O)c2c3c(c(=O)oc2c1)CCCC3 (stereo not given)	n	n	n	n	30	n
CC1C2Cc3ccc(O)cc3C1(C)CCN2CC1CC1 (stereo not given)	x	x	n	n	x	x
Fc1cccc(C2NCc3ccccc3-n3cccc32)c1 (stereo not given)	n	n	n	n	n	n
O=S(=O)(c1ccc2ccccc2c1)N1Cc2cc(Br)ccc2-n2nncc2C1	x	x	n	n	x	x
COC(=O)C1=C(c2c(C)noc2C)C[C@@H]2CC[C@H]1N2C(=O)NCc1ccc(C(F)(F)F)cc1	n	n	n	n	24	n
CC(C)Oc1cccnc1N(C)C1CCN(Cc2ccccc2)CC1	x	n	n	n	n	n
N#Cc1ccc(/C=C/C(=O)O)cc1	n	n	n	n	n	n
c1ccc(CCN2CCC3CCNC3C2)cc1 (stereo not given)	x	x	n	n	x	x
O=C(O)c1ccc2c(c1)C1C(Cl)C(Sc3ccccc3[N+](=O)[O-])CC1C(c1cccc([N+](=O)[O-])c1)N2 (stereo not given)	x	52	x	x	n	41
O=c1ccc2cc(O[C@@H]3O[C@@H](CO)[C@H](O)[C@@H](O)[C@@H]3O)c(O)cc2o1	n	n	n	n	n	n
CCCCC(=O)N/N=C/c1c(O)n(Cc2ccco2)c(=O)[nH]c1=O	n	n	n	n	n	n
CCCCn1c(NC(=O)c2ccc(Br)o2)c(C(=O)OCC)c2nc3ccccc3nc21	n	41	n	n	38	77
Cc1oc(-c2ccccc2Cl)nc1CN1C(=O)CN=C(c2ccccc2)c2ccccc21	n	n	n	n	n	n
Cn1cccc1C1CCCN1CC(=O)Nc1ccc(C#N)c(Cl)c1 (stereo not given)	n	n	n	n	n	n
O=P(Oc1ccccc1)(Oc1ccccc1)C(Nc1ccccc1)c1ccccc1 (stereo not given)	n	n	n	n	n	n
